# Screening data from PubChem.
# KCNK3 inh – human KCNK3 channel inhibition, primary screen | O14649 | CHO-KCNK3 thallium flux, FluxOR fluorescence; active compounds read low | B-score at 10 µM | actives 0.84% (n = 340,000);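 active = B-score under library mean minus 4 SD, starting fluorescence ratio at most library mean plus 5 SD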;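 also: more negative B-score means stronger inhibition of thallium flux through KCNK3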
# KCNQ1 block – blocks the human KCNQ1 potassium channel | P51787 | CHO-K1 KCNQ1, FluxOR thallium flux fluorescence; active compounds read high | B-score at 10 µM | actives 1.3% (n = 310,000) | AID 2642;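 active = compounds whose thallium flux B-score, printed positive for inhibition, exceeds three library SD while starting fluorescence stays within three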;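 also: channel opened by potassium depolarization with thallium stimulus after 20 min compound exposure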
# KCNQ1 act – potentiators or activators of human KCNQ1 potassium channel; P51787; CHO-K1 KCNQ1, thallium flux FluxOR fluorescence; active compounds read high; B-score at 10 µM; actives 0.35% (n = 310,000); AID 2648;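 active = fluorescence ratio B-score, a plate-corrected score, at least three library SD, with initial intensity B-score within 5 SD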
#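 Test system: CHO-K1 cells stably expressing KCNQ1 / Medium: assay buffer / Also added: depolarizing K+/Tl+ stimulus, K2SO4 and Tl2SO4 each 12.5 mM in 5x stock / Incubation: 90 min dye loading and 20 min compound exposure, both at room temperature / Signal: thallium influx via FluxOR fluorescence, kinetic imaging / Evaluation: B score of baseline-normalized fluorescence ratio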
# KCNK9 inh – blocks the human KCNK9 two-pore domain potassium channel. Q9NPC2. HEK293 KCNK9, FluxOR thallium flux fluorescence; active compounds read low. B-score at 10 µM. actives 1.2% (n = 310,000). AID 488922;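 active = ratio B-score over 3 SD below the library mean, with starting fluorescence within 5 SD of its mean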;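 also: negative B-score means less thallium flux so channel inhibition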
# Kir21 inh – blocks the mouse Kir2.1 inward-rectifier potassium channel; B-score at 10 µM; AID 1672; HEK293-Kir2.1, FluxOR thallium flux fluorescence; active compounds read low; P35561; actives 0.85% (n = 310,000);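 active = fluorescence ratio B-score at or below minus 3 SD of library scores, with starting-brightness B-score within 2 SD, cut at about -4.2 in these data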;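 also: channel flux triggered by added potassium and thallium sulfate stimulus; B-score of peak minus minimum fluorescence over baseline after thallium stimulus; more negative B-score means stronger Kir2.1 block with less thallium influx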
# Target sequence (P35561 whole entry, looked up): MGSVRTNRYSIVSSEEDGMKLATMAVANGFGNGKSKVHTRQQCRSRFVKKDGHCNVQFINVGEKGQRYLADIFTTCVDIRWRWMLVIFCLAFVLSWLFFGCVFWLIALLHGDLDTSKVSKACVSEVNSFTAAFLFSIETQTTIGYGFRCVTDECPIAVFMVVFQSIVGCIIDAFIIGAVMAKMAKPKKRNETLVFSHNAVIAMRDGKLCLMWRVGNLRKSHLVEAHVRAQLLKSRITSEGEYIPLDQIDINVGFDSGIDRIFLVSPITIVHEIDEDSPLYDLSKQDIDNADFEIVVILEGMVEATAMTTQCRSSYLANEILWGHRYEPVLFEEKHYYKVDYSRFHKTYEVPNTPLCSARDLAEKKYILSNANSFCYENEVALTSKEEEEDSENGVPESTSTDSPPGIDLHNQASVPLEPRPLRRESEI
# hERG protect – compounds protecting human hERG from proarrhythmic drug block; CHO-hERG, FluxOR thallium flux, dofetilide IC70 present; actives 0.51% (n = 310,000); activation (rescue from dofetilide block), less the hit threshold, % at 10 µM; Q12809;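 active = activation above the mean of controls blocked by dofetilide plus 5 SD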;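 also: thallium influx through hERG after potassium depolarization seen as dye fluorescence rise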
# KCNK3 confirm – human KCNK3 channel inhibition, confirmation assay; actives 99% (n = 2,400); ratio percent of control, % at 10 µM; shares compounds with KCNK3 inh; CHO-KCNK3 thallium flux, FluxOR fluorescence; 0% buffer, 100% carvedilol maximal block;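 active = ratio percent of control, averaged over triplicates, above buffer control mean plus 5 SD, cut at about 64% in these data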;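 also: ratio is the fluorescence rise from min to max over baseline after thallium stimulus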
# KCNK3 uninduced – counter-screen for KCNK3 inhibitors: effect in non-induced cells | AID 651747 | non-induced KCNK3 parental cells, FluxOR thallium flux; active compounds read low | shares compounds with KCNK3 inh | actives 40% (n = 2,400) | thallium flux ratio (lower = more inhibition) at 10 µM;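 active = thallium flux ratio, averaged over three wells, more than 5 SD below the buffer control mean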;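 also: host cells are CHO cells without KCNK3 induction; ratio is peak minus trough fluorescence over baseline then normalized to buffer controls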
# * marks the source's active call; other numbers are inactive results; i = inactive; . = no result given. Compounds with a hit are over-represented: about 3.7% of the library has one in this group of screens.
SMILES,KCNK3 inh,KCNQ1 block,KCNQ1 act,KCNK9 inh,Kir21 inh,hERG protect,KCNK3 confirm,KCNK3 uninduced
O=C(Nc1cccc(-c2nnc(-c3ccccc3)o2)c1)C1CC1,-9.8*,i,i,i,-0.45,-16,112*,i
CC(O)CNc1ccc(-c2nn(C)c(=O)c3ccccc23)cc1[N+](=O)[O-] (stereo unspecified),i,i,i,i,1.8,-6,.,.
CCOc1ncccc1C(=O)OC(C)C(=O)NC(=O)NC1CCCCC1 (stereo unspecified),i,i,i,i,0.82,-19,.,.
COc1ccc(S(=O)(=O)n2nc(OC(=O)c3ccccc3)cc2N)cc1,i,i,i,i,0.11,-12,.,.
Cc1cnc(C(=O)OCC(=O)Nc2ccc(OCc3ccccc3)cc2)cn1,i,.,.,.,.,.,.,.
Cc1cc(C(=O)CN2C(=O)c3cccc(N)c3C2=O)c(C)n1Cc1cccs1,-11*,i,i,i,-2.1,-7,121*,i
CC(C)c1ccc(N(CC(=O)NCc2ccco2)C(=O)CCC(=O)Nc2ccccn2)cc1,i,i,i,i,1.2,-9,.,.
S=c1nc(C23CC4CC(CC(C4)C2)C3)[nH][nH]1,i,i,i,i,-0.62,-5,.,.
COc1ccc(C2c3ccc(O)cc3Oc3ncn(Cc4ccccc4)c(=N)c32)cc1OC (stereo unspecified),-8.9*,i,i,i,0.27,-14,75*,i
COc1cc2ccccc2cc1C(=O)Nc1nccs1,-9.6*,i,i,i,-0.26,-13,94*,i
COc1ccc(Cn2c(/C=C/c3ccccc3)nc3ccccc32)cc1,-9.5*,i,i,-6.8*,0.02,-8,101*,0.15*
COc1ccc(C(=O)CC(=O)c2ccccc2)cc1,i,i,i,i,-0.27,-8,.,.
COc1ccc(/C=C2\SC(=S)NC2=O)cc1OS(=O)(=O)c1ccc(NC(C)=O)cc1,-10*,13*,i,i,0.57,-26,124*,i
O=C(c1cc(F)ccc1F)C1CCCN(Cc2cccn2-c2ccccn2)C1 (stereo unspecified),i,i,i,i,-0.53,-17,.,.
O=C(N/N=C/c1cn(-c2ccccc2)nc1-c1cc2ccccc2o1)c1ccncc1,i,i,i,i,0,-7,.,.
CCN(CC)S(=O)(=O)c1ccc(C)c(NC(=S)N2CCN(C/C=C/c3ccccc3)CC2)c1,-11*,i,i,i,-0.3,-17,101*,i
O=C1C(Cl)=C(NCCc2ccccc2)C(=O)c2ccccc21,-14*,.,.,.,.,.,161*,0.065*
CC[n+]1c(/C=C/Nc2ccccc2)oc2ccccc21,i,i,i,i,-1.8,-9,.,.
CCOC(=O)CSc1nc2ccccc2c(=O)n1Cc1ccco1,i,i,i,i,0.64,-8,.,.
Cc1ccc(N(Cc2ccccc2)C(=O)c2cccc(S(=O)(=O)N3CC(C)OC(C)C3)c2)cc1 (stereo unspecified),i,i,i,i,-0.12,-16,.,.
Cc1ccc(C(=O)Nc2ncccc2S(=O)(=O)c2ccccc2)cc1,i,i,i,i,-0.39,-6,.,.
COc1ccc(C(=O)CC(Nc2ccc([N+](=O)[O-])cc2)c2ccc(Cl)cc2)cc1 (stereo unspecified),-9.1*,12*,i,-6.7*,-0.89,-19,132*,0.14*
CC(C)(C)CNC(=O)c1cccc2c1C(=O)c1ccc(-c3cc4ccccc4o3)cc1S2(=O)=O,i,.,.,.,.,.,.,.
CCN(CC(=O)Nc1c(F)cccc1F)C(=O)c1cc([N+](=O)[O-])ccc1N1CCOCC1,i,i,i,i,0.15,-14,.,.
COc1ccccc1NC(=O)C(C)OC(=O)CCCc1c[nH]c2ccccc12 (stereo unspecified),-10*,i,i,-7.2*,-0.39,-14,104*,i
SMILES,KCNK3 inh,KCNQ1 block,KCNQ1 act,KCNK9 inh,Kir21 inh,hERG protect,KCNK3 confirm,KCNK3 uninduced
COc1ccc(OC)c(NC(=O)CSc2ccc3ccccc3c2)c1,-11*,i,i,i,-1.2,-6,118*,i
CCOC(=O)c1c(-c2ccccc2)cn2c(C)cc(C)nc12,i,i,i,i,1.4,-5,.,.
O=C(Nc1ccccc1N1CCOCC1)c1cccc(NS(=O)(=O)c2ccc(F)c(F)c2)c1,-8.7*,i,i,i,-1.2,-10,94*,0.16*
O=[N+]([O-])c1ccc(N2CCOCC2)cc1SCc1ccco1,i,i,i,i,-1.2,-2,.,.
CCCCc1nc(NCCNC(=O)c2ccccc2)c(C#N)c2c1CSC(C)(C)C2,-10*,i,i,i,-0.06,-30,136*,0.11*
O=C(Nc1ccc2c(c1)N(S(=O)(=O)c1cccs1)CCC2)c1c(F)cccc1F,-8.7*,i,i,i,0.95,-14,101*,i
Cc1ccn2c(C(=O)CSc3ccc(Cl)cc3)c(C)nc2c1,i,i,i,i,0.06,-6,.,.
Cc1ccc(C)c(-c2cc(C(=O)Nc3cccnc3)c3ccccc3n2)c1,-12*,6*,i,-8*,-0.5,-9,125*,0.12*
COC(=O)C1CCN(C(=O)COC(=O)c2cc(-c3ccccc3)nc3ccc(OC)cc23)CC1,-12*,.,.,.,.,.,105*,i
COc1ccc(C(=O)OCCCc2cc3ccccc3c(=O)o2)cc1,i,.,.,.,.,.,.,.
O=C(C1CC(c2ccccc2O)=NO1)N1CCc2ccccc2C1 (stereo unspecified),-9*,i,i,i,0.12,-3,99*,i
CC/C(=C\c1oc2cc3ccccc3cc2[n+]1CC)Nc1ccccc1,-10*,9*,i,i,-3.1,-27,127*,0.14*
CCNC(=S)N(Cc1c(C)noc1C)c1ccccc1,i,i,i,i,-3.5,-7,.,.
COc1ccc(Cl)cc1NC(=O)CN(C)C(=O)c1cc2c(s1)CCC(C)C2 (stereo unspecified),-8.8*,i,i,i,0.8,-11,107*,i
CC(C)OC(=O)c1ccc(NC(=O)c2ccco2)cc1,-9.8*,i,i,i,-1.4,-10,91*,i
